From ChEMBL document CHEMBL1122631, “2,3,4,4a,5,9b-Hexahydro-1H-indeno[1,2-b]pyridines: potential antidepressants” (J Med Chem, 1984)
Several values for one entry are separate records, joined by “and”; a condition that tells them apart may be missing. Equal entries are not always repeated.

Tests used:
Rattus norvegicus [1] = species on record: Rattus norvegicus; experiment: Compound was tested for inhibition of uptake of [14C]norepinephrine (NE) into rat brain hypothalamus, in vitro; Not determined.; format: functional
Summary of the method: (§1)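 Rat brain synaptosomes (Whittaker method) incubated with labelled monoamine (1 × 10^-7 mol final) at 37 °C with or without drug. [14C]NE and [14C]5-HT uptake in Krebs-Henseleit bicarbonate pH 7.4 with 11 mmol glucose; [3H]DA uptake in phosphate buffer, corpus striatum synaptosomes. Time: 5 min whole brain, 10 min hypothalamus. Nonspecific binding at 0 °C; membrane filtration, scintillation counting; IC50 from 3–4 concentrations, at least triplicate.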

Rattus norvegicus [2] = species on record: Rattus norvegicus; experiment: Compound was tested for inhibition of uptake of [14C]5-HT (5-HT) into rat whole brain, in vitro; Not determined.; format: functional; summary of the method: as §1
Mus musculus [3] = experiment: Antidepressant activity was measured by the prevention of tetrabenazine (TBZ) induced ptosis in mice after intraperitoneal administration of the compound.; format: functional; conditions: ip
Summary of the method: (§2)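 Mice given compound ip in 1% methylcellulose (10 mL/kg), 30 min before tetrabenazine 40 mg/kg base ip; solvent+TBZ control per test. Ptosis scored 30 min after TBZ (+1 min) as 100/50/0% (closed/half/open), not normalized.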

[4] = Acute toxicity in mice, after intraperitoneal administration.; format: organism-based; conditions: mouse, in vivo, ip
Summary of the method: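 Mice, groups of 10, given compound suspended in 1% methylcellulose ip at 10 mL/kg, then housed with food and water ad libitum. Observed hourly up to 6 h; deaths recorded at 24 and 48 h.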

[5] = Therapeutic index (TI), ratio of LD50 and ED50 (TBZ) in mice after i.p. administration; conditions: mouse, in vivo, ip
Rattus norvegicus [6] = species on record: Rattus norvegicus; experiment: Compound was tested for inhibition of uptake of [14C]5-HT (5-HT) into rat whole brain, in vitro.; format: functional; summary of the method: as §1
Mus musculus [7] = species on record: Mus musculus; experiment: Percent enhancement of spontaneous motor activity (SMA) was observed. Accumulated motility counts during one hour of observation, was reported.; format: functional
Rattus norvegicus [8] = species on record: Rattus norvegicus; experiment: Compound was tested for inhibition of uptake of [14C]norepinephrine (NE) into rat brain hypothalamus, in vitro.; format: functional; summary of the method: as §1
Mus musculus [9] = experiment: Enhancement of spontaneous motor activity (SMA) in mice after oral administration of 1 mg/kg of the compound. Accumulated motility counts during second hour of observation, was reported.; format: functional
Mus musculus [10] = experiment: Enhancement of spontaneous motor activity (SMA) in mice after oral administration of 0.3 mg/kg of the compound. Accumulated motility counts during second hour of observation, was reported.; format: functional
Rattus norvegicus [11] = species on record: Rattus norvegicus; experiment: Compound was tested for inhibition of uptake of [3H]dopamine (DA) into rat corpus striatum, in vitro.; format: functional; summary of the method: as §1
Mus musculus [12] = species on record: Mus musculus; experiment: Percent enhancement of spontaneous motor activity (SMA) was observed. Accumulated motility counts during first hour of observation, was reported.; format: functional
Mus musculus [13] = experiment: Prevention of tetrabenazine induced ptosis in mice following i.p. administration.; format: functional; conditions: ip; summary of the method: as §2
Mus musculus [14] = experiment: Enhancement of spontaneous motor activity (SMA) in mice after oral administration of 1 mg/kg of the compound. Accumulated motility counts during first hour of observation, was reported.; format: functional
Mus musculus [15] = species on record: Mus musculus; experiment: Percent enhancement of spontaneous motor activity (SMA) was observed. Accumulated motility counts during second hour of observation, was reported.; format: functional
Rattus norvegicus [16] = experiment: Ability to inhibit re uptake of [14C]norepinephrine in synaptosomes from rat whole brain, was determined 1 hr after intraperitoneal administration of 80 mg of compound.; format: functional
Summary of the method: (§3)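 Ex vivo/in vitro: rats dosed orally or ip, killed 1 h later; whole-brain synaptosomes from a pool of n=3 rats; [14C]NE or [14C]5-HT uptake (Krebs-Henseleit bicarbonate, pH 7.4, 11 mmol glucose; 1 × 10^-7 mol labelled amine, 37 °C, 5 min), filtration, scintillation counting; quadruplicate determinations, mean ± SD as % of control-animal uptake.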

Rattus norvegicus [17] = experiment: Ability to inhibit re uptake of [14C]norepinephrine in synaptosomes from rat whole brain, was determined 1 h after peroral administration of 80 mg of compound.; format: functional, organism-based; summary of the method: as §3
Rattus norvegicus [18] = experiment: Ability to inhibit re uptake of [14C]-5-HT in synaptosomes from rat whole brain, was determined 1 h after intraperitoneal administration of 80 mg of compound.; format: functional; summary of the method: as §3
[19] = Partition coefficient (logP); format: physicochemical; conditions: octanol/water
Rattus norvegicus [20] = experiment: Ability to inhibit re uptake of [14C]5-HT in synaptosomes from rat whole brain, was determined 1 h after peroral administration of 80 mg of compound.; format: functional, organism-based; summary of the method: as §3
Mus musculus [21] = experiment: Prevention of tetrabenazine (TBZ) induced ptosis in mice after intraperitoneal administration; b denotes 'No activity detected up to a dose of one-fifth of the LD ip in mice; format: functional, organism-based; summary of the method: as §2

Row | SMILES | IC50 (Rattus norvegicus [1]) | IC50 (Rattus norvegicus [2]) | ED50 (Mus musculus [3]) | LD50 [4] | selectivity ratio [5] | IC50 (Rattus norvegicus [6]) | IC50 (Rattus norvegicus [8]) | other results
1 | CCCCOc1ccc([C@H]2c3ccccc3[C@H]3NCCC[C@@H]23)cc1 | No compound available | No compound available | – | – | – | – | – | –
2 | CCCCOc1ccc([C@@H]2c3ccccc3[C@H]3NCCC[C@@H]23)cc1 | – | – | 1 mg/kg | 46 mg/kg | 46 | – | – | –
3 | CN1CCC[C@H]2[C@@H](c3ccc(O)cc3)c3ccccc3[C@H]21 | No compound available | No compound available | – | – | – | – | – | –
4 | Nc1ccc([C@@H]2c3ccccc3[C@H]3NCCC[C@@H]23)cc1 | – | – | – | 50 mg/kg | 500 | > 100000 nM | 7.4 nM | Exploration motility (Mus musculus [7]): 116; Basis motility (Mus musculus [9]): 12001; Basis motility (Mus musculus [10]): 5501; IC50 (Rattus norvegicus [11]): 44 nM; Exploration motility (Mus musculus [12]): -4; ED50 (Mus musculus [13]): 0.1 mg/kg; Exploration motility (Mus musculus [14]): 7924; Basis motility (Mus musculus [15]): -7
5 | Cc1ccc([C@@H]2c3cc(O)ccc3[C@H]3NCCC[C@@H]23)cc1 | – | – | 1 mg/kg | 67 mg/kg | 67 | 280 nM | 31 nM | Uptake (Rattus norvegicus [16]): 68.2% and 62%; Uptake (Rattus norvegicus [17]): > 90%; Uptake (Rattus norvegicus [18]): > 90% and 84.9%; IC50 (Rattus norvegicus [11]): 17 nM; logP [19]: 3.13; Uptake (Rattus norvegicus [20]): 90.4% and 86.9%
6 | Cc1ccc([C@H]2c3cc(O)ccc3[C@H]3NCCC[C@@H]23)cc1N | – | – | 10 mg/kg | 67 mg/kg | – | – | – | –
7 | COc1ccc2c(c1)[C@@H](c1ccc(N(C)C)cc1)[C@@H]1CCCN[C@H]21 | No compound available | No compound available | – | – | – | – | – | –
8 | Oc1ccc([C@H]2c3ccccc3[C@H]3NCCC[C@@H]23)cc1 | No compound available | No compound available | – | – | – | – | – | –
9 | c1ccc2c(c1)[C@H](c1ccncc1)[C@@H]1CCCN[C@H]21 | No compound available | No compound available | – | – | – | – | – | –
10 | CCCN1CCC[C@H]2[C@H](c3ccccc3)c3ccccc3[C@H]21 | – | – | – | 24 mg/kg | 30 | > 100000 nM | 410 nM | IC50 (Rattus norvegicus [11]): 110 nM; ED50 (Mus musculus [13]): 0.8 mg/kg
11 | CNCCCN1c2ccccc2CCc2ccccc21 [DESIPRAMINE] | – | – | – | – | – | 11 nM | 25 nM | –
12 | COc1cc2c(cc1OC)[C@H]1NCCC[C@H]1[C@@H]2c1cccnc1 | No compound available | No compound available | – | – | – | – | – | –
13 | CCCCOc1ccc([C@@H]2c3ccccc3[C@@H]3[C@H]2CCCN3C)cc1 | – | – | 10 mg/kg | 134 mg/kg | 14 | – | – | –
14 | COc1ccc2c(c1)[C@H](c1ccc(C(C)C)cc1)[C@@H]1CCCN[C@H]21 | – | – | – | 37 mg/kg | – | – | – | ED50 (Mus musculus [21]): No activity detected up to a dose of 1/5 LD50 ip in mice
15 | COc1cc2c(cc1OC)[C@H]1NCCC[C@H]1[C@@H]2c1ccccc1 | No compound available | No compound available | – | – | – | – | – | –
16 | Cc1ccc([C@@H]2c3cc(O)ccc3[C@H]3NCCC[C@@H]23)cc1N | – | – | 3 mg/kg | 210 mg/kg | 70 | 430 nM | 40 nM | Uptake (Rattus norvegicus [16]): 80% and > 90% and 87.7%; Uptake (Rattus norvegicus [17]): > 90% and 83.5% and 88.1%; Uptake (Rattus norvegicus [18]): > 90%; IC50 (Rattus norvegicus [11]): 100 nM; logP [19]: 2.33; Uptake (Rattus norvegicus [20]): > 90%
